Our source for the Activity values is ChEMBL document CHEMBL3120059, “Flavonoids, flavonoid metabolites, and phenolic acids inhibit oxidative stress in the neuronal cell line HT-22 monitored by ECIS and MTT assay: a comparative study” (J Nat Prod, 2014).

Each structure is given as a SMILES string. Calls of active or inactive are those of the source. The calls are words filed in the database; no cut-off is given here.

One series concerns HT-22. Put plainly: Neuroprotective activity in mouse HT22 cells assessed as t-BOOH-induced toxicity at 40 uM preincubated for 3 hrs followed by t-BOOH induction measured after 4.5 hrs by MTT assay. It counts as functional.
Details: not given
The gist of the method: (§1)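 Confluent HT-22 cells under the ECIS conditions: 3 h preincubation with 40 μM compound, then 300 μM t-BOOH. MTT reaction was started 4.5 h or 9 h after t-BOOH addition. Viability is expressed relative to untreated control.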
(Tetrazolium assays rely on reduction of a dye to a coloured formazan, in cell work by metabolically active cells.)
As for `O=c1c(O)c(-c2ccc(O)c(O)c2)oc2cc(O)cc(O)c12` [QUERCETIN], the Activity was 70%.
On the same count and under the same terms, under `Cc1ccc(O)c(O)c1` stands 70%; under `COC(=O)Cc1ccc(O)c(O)c1`, 70%.

Another series deals with HT-22. Put plainly: Neuroprotective activity in mouse HT22 cells assessed as t-BOOH-induced toxicity at 40 uM preincubated for 3 hrs followed by t-BOOH induction measured after 9 hrs by MTT assay. The format is functional, cell-based.
Details: not given
The gist of the method:
as §1
For the compound `Oc1ccccc1O` [CATECHOL], the outcome was Active.
The same measure, in the same setting: to `COC(=O)/C=C/c1ccc(O)c(O)c1` [METHYLCAFFEATE] belongs “Active”; to `O=c1c(O)c(-c2ccc(O)c(O)c2)oc2cc(O)cc(O)c12` [QUERCETIN], “Active”; to `Cc1ccc(O)c(O)c1`, “Active”.
As to `O=C1C[C@@H](c2ccc(O)c(O)c2)Oc2cc(O)cc(O)c21` [ERIODICTYOL], the outcome was Active.
`O=c1cc(-c2ccc(O)c(O)c2)oc2cc(O)cc(O)c12`: the result was Active.
On the same count and under the same terms, to `COC(=O)Cc1ccc(O)c(O)c1` belongs “Active”.

A further series has as its system HT-22. The experiment in a line: Neuroprotective activity in mouse HT22 cells assessed as reduction of glutamate-induced oxidative stress by ECIS analysis. It counts as functional, cell-based.
Details: not given
As to `O=C(O)[C@H]1O[C@@H](Oc2c(-c3ccc(O)c(O)c3)oc3cc(O)cc(O)c3c2=O)[C@H](O)[C@@H](O)[C@@H]1O`, the outcome was inactive.
On to `O=C1C[C@@H](c2ccc(O)c(O)c2)Oc2cc(O)cc(O)c21` [ERIODICTYOL], for which the outcome was Active.
Same read-out and setting: to `COC(=O)[C@H]1O[C@@H](Oc2c(-c3ccc(O)c(O)c3)oc3cc(O)cc(O)c3c2=O)[C@H](O)[C@@H](O)[C@@H]1O` belongs “inactive”.

A further series has as its system HT-22. Put plainly: Cytotoxicity against mouse HT22 cells assessed as cell viability after 24 hrs by MTT assay. It counts as cell-based. The note with it: ht-22, 24 h.
In the case of `O=C1C[C@@H](c2ccc(O)c(O)c2)Oc2cc(O)cc(O)c21` [ERIODICTYOL], the Activity entry is “Dose-dependent effect”.
The same measure, in the same setting: to `O=c1c(O)c(-c2ccc(O)cc2)oc2cc(O)cc(O)c12` [KAEMPFEROL] belongs “Dose-dependent effect”.

The test system of the next series is HT-22. Put plainly: Neuroprotective activity in mouse HT22 cells assessed as reduction of glutamate-induced oxidative stress after 24 hrs by MTT assay.
Details: not given
It counts as functional, cell-based. The gist of the method: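 Unconfluent HT-22 cells seeded at 5 × 10^3/well, cultured 24 h, then incubated 24 h with compound plus 5 mM glutamate. MTT stock (4 mg/mL) was diluted 1:10 and incubated 3 h. Lysis was with 10% SDS pH 4.1, A560 read next day. Viability is % of untreated control; three independent experiments, each in quadruplicate.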
Consider `O=C(O)[C@H]1O[C@@H](Oc2c(-c3ccc(O)c(O)c3)oc3cc(O)cc(O)c3c2=O)[C@H](O)[C@@H](O)[C@@H]1O`, for which the outcome was inactive.
The same measure, in the same setting: to `O=C1C[C@@H](c2ccc(O)c(O)c2)Oc2cc(O)cc(O)c21` [ERIODICTYOL] belongs “Dose-dependent effect”; to `O=c1c(O)c(-c2ccc(O)cc2)oc2cc(O)cc(O)c12` [KAEMPFEROL], “Dose-dependent effect”; to `COC(=O)[C@H]1O[C@@H](Oc2c(-c3ccc(O)c(O)c3)oc3cc(O)cc(O)c3c2=O)[C@H](O)[C@@H](O)[C@@H]1O`, “inactive”.

Another series concerns HT-22. The experiment in a line: Neuroprotective activity in mouse HT22 cells assessed as reduction of t-BOOH-induced oxidative stress at 40 uM preincubated for 3 hrs followed by t-BOOH induction measured after 20 hrs by MTT assay. The format is functional, cell-based.
Details: not given
An outline of the steps:
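Run in the ECIS wells right after impedance recording ended, 20 h after t-BOOH (3 h, 40 μM compound preincubation; 300 μM t-BOOH). MTT stock (4 mg/mL in PBS) was diluted 1:10 in medium and incubated 1 h. Lysis was with 10% SDS pH 4.1, A560 read next day. Viability is given as % of untreated control, mean ± SD of three independent experiments.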
Regarding `O=C(O)/C=C/c1ccc(O)c(O)c1` [CAFFEIC ACID], the outcome was inactive.
The same measure, in the same setting: to `O=c1cc(-c2ccc(O)cc2)oc2cc(O)cc(O)c12` belongs “inactive”; to `Oc1ccccc1O` [CATECHOL], “Active”; to `COc1cc(/C=C/C(=O)O)ccc1O` [FERULATE], “inactive”.
The same measure, in the same setting: to `COC(=O)/C=C/c1ccc(O)c(O)c1` [METHYLCAFFEATE] belongs “Active”; to `O=c1c(O)c(-c2ccc(O)c(O)c2)oc2cc(O)cc(O)c12` [QUERCETIN], “Active”.
Still for that read-out and setting: under `COC(=O)/C=C/c1ccc(O)c(OC)c1` stands “inactive”; under `COc1cc(-c2oc3cc(O)cc(O)c3c(=O)c2O)ccc1O`, “inactive”; under `O=C1C[C@@H](c2ccc(O)cc2)Oc2cc(O)cc(O)c21`, “inactive”.
`Cc1ccc(O)c(O)c1`: the result was Active.
On the same count and under the same terms, under `O=C1C[C@@H](c2ccc(O)c(O)c2)Oc2cc(O)cc(O)c21` [ERIODICTYOL] stands “Active”; under `Oc1cc(O)c2c(c1)O[C@H](c1ccc(O)c(O)c1)[C@H](O)[C@H]2c1c(O)cc(O)c2c1O[C@H](c1ccc(O)c(O)c1)[C@@H](O)C2`, “inactive”; under `Oc1cc(O)c2c(c1)OC(c1ccc(O)c(O)c1)C(O)C2` (stereo not drawn), “inactive”.
On the same count and under the same terms, under `O=c1cc(-c2ccc(O)c(O)c2)oc2cc(O)cc(O)c12` stands “Active”.
Same read-out and setting: to `COC(=O)Cc1ccc(O)c(O)c1` belongs “Active”; to `O=c1c(O)c(-c2ccc(O)cc2)oc2cc(O)cc(O)c12` [KAEMPFEROL], “inactive”.

For a further series, the system named is HT-22. Put plainly: Neuroprotective activity in mouse HT22 cells assessed as reduction of t-BOOH-induced oxidative stress at 40 uM preincubated for 3 hrs followed by t-BOOH induction measured for 20 hrs by time-resolved ECIS analysis. It counts as functional, cell-based.
Details: not given
An outline of the steps: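 HT-22 cells on 8-well gold-electrode arrays precoated with glutaraldehyde-crosslinked gelatin, seeded at 6 × 10^5 cells/well and grown 2−3 days to confluence (37 °C, 5% CO2). After 1 h baseline, compound (40 μM final, DMSO <0.1%) was added for 3 h, then 300 μM t-BOOH. Impedance was recorded 20 h, |Z| normalized to the last pre-t-BOOH value; three independent experiments.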
Regarding `O=C(O)/C=C/c1ccc(O)c(O)c1` [CAFFEIC ACID], the outcome was inactive.
Same read-out and setting: to `O=c1cc(-c2ccc(O)cc2)oc2cc(O)cc(O)c12` belongs “inactive”.
On the same count and under the same terms, under `Oc1ccccc1O` [CATECHOL] stands “Active”.
The same measure, in the same setting: under `COc1cc(/C=C/C(=O)O)ccc1O` [FERULATE] stands “inactive”.
On to `COC(=O)/C=C/c1ccc(O)c(O)c1` [METHYLCAFFEATE], for which the result was Active.
Take `COC(=O)/C=C/c1ccc(O)c(OC)c1`: the outcome was inactive.
Same read-out and setting: to `COc1cc(-c2oc3cc(O)cc(O)c3c(=O)c2O)ccc1O` belongs “inactive”.
Turning to `O=C1C[C@@H](c2ccc(O)cc2)Oc2cc(O)cc(O)c21`, the result was inactive.
Same read-out and setting: under `Cc1ccc(O)c(O)c1` stands “Active”; under `Oc1cc(O)c2c(c1)O[C@H](c1ccc(O)c(O)c1)[C@H](O)[C@H]2c1c(O)cc(O)c2c1O[C@H](c1ccc(O)c(O)c1)[C@@H](O)C2`, “inactive”.
Same read-out and setting: under `Oc1cc(O)c2c(c1)OC(c1ccc(O)c(O)c1)C(O)C2` (stereo not drawn) stands “inactive”; under `COC(=O)Cc1ccc(O)c(O)c1`, “Active”; under `O=c1c(O)c(-c2ccc(O)cc2)oc2cc(O)cc(O)c12` [KAEMPFEROL], “inactive”.

A further series relates to HT-22. The experiment in a line: Cytotoxicity against mouse HT22 cells assessed as cell viability at 40 uM after 24 hrs by MTT assay. The format is cell-based. The following applies: ht-22, 24 h. The gist of the method: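 Confluent-layer MTT. Gelatin-precoated 96-well plates were seeded at 5 × 10^4 HT-22 cells/well and grown 24 h to confluence, then exposed 24 h to 40 μM compound (DMSO <0.1%). MTT stock (4 mg/mL) was diluted 1:10 and incubated 1 h. Lysis was with 10% SDS pH 4.1, A560 read next day. Results are % of untreated control, ≥3 independent experiments.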
For `O=C(O)/C=C/c1ccc(O)c(O)c1` [CAFFEIC ACID], the Activity result is recorded as “Non-toxic”.
With `O=C(O)Cc1ccc(O)c(O)c1` [3,4-DIHYDROXYPHENYLACETIC ACID], the Activity entry is “Non-toxic”.
Same read-out and setting: under `Oc1ccccc1O` [CATECHOL] stands “Toxic”; under `O=C(O)Cc1cccc(O)c1` [3-Hydroxyphenylacetate], “Non-toxic”; under `COc1cc(/C=C/C(=O)O)ccc1O` [FERULATE], “Non-toxic”.
Still for that read-out and setting: under `COC(=O)/C=C/c1ccc(O)c(O)c1` [METHYLCAFFEATE] stands “Non-toxic”; under `COC(=O)/C=C/c1ccc(O)c(OC)c1`, “Non-toxic”; under `Cc1ccc(O)c(O)c1`, “Non-toxic”.
Still for that read-out and setting: under `COC(=O)Cc1ccc(O)c(O)c1` stands “Non-toxic”.

In a further series the test system is HT-22. Put plainly: Neuroprotective activity in mouse HT22 cells assessed as reduction of t-BOOH-induced oxidative stress preincubated for 3 hrs followed by t-BOOH induction measured for 20 hrs by time-resolved ECIS analysis.
Details: not given
The format is functional, cell-based. An outline of the steps:
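HT-22 cells grown to confluence (2–3 days) on gelatin/glutaraldehyde-precoated gold electrode arrays, 37 °C, 5% CO2; 1 h baseline equilibration, then compounds (DMSO <0.1%, 40 μM final; positive control 10–50 μM) preincubated 3 h before 300 μM t-BOOH. Impedance magnitude |Z| recorded 20 h further, normalized to last value before t-BOOH; three independent experiments, mean ± SD.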
With `O=c1c(O)c(-c2ccc(O)c(O)c2)oc2cc(O)cc(O)c12` [QUERCETIN], the Activity result is “Dose-dependent effect”.
